Bioassay records as filed in PubChem.
Shown are actives, neighbours in structure and some others; about 2.5% of the full set was active somewhere.
MEKK2wt PB1 HTS – raises or lowers MEK5 binding to wildtype human MEKK2 PB1 domain; 290,000 tested, 1.1% active; binding response (% of control), % at 10 µM; bead flow cytometry, Alexa488-MEK5 binding to MEKK2 WT; actives lie on both sides; in the data active = binding response below about 67% or above about 130%
MEKK3 PB1 HTS – MEKK3-MEK5 PB1 interaction, increase or decrease; Q99759; bead-based flow cytometry, Alexa488-MEK5 binding to MEKK3; actives lie on both sides; 0 = blocked by unlabeled MEK5, 100 = vehicle; binding response (% of control), % at 10 µM; 290,000 tested, 1.4% active; AID 1529;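 active = binding response more than 3 SD above or below the average of its plate-row segment, actives on both sides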;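 note: Alexa488 bead fluorescence after subtracting the streptavidin-only scavenger bead signal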
Efflux pump mplx – blocks antifungal efflux pumps in multiplex yeast assay. 330,000 tested, 0.44% active. S. cerevisiae Candida pump triplex, Nile Red efflux. inhibition, % at 10 µM;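 active = plate passing quality check with inhibition over a set limit, or well fluorescence over plate mean plus 4 SD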;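 note: Nile Red retained in pooled yeast measured as flow cytometry median fluorescence; 0% = buffer negative control and 100% = Enniatin B positive control; higher means more Nile Red kept so more efflux inhibition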
ABCB1 inh – blocks JC-1 efflux by human ABCB1 transporter; inhibition, % at 6.6 µM; 190,000 tested, 0.067% active; CCRF-Adr cells, flow cytometry; in the data active = inhibition above about 40%;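 note: 0% = vehicle and 100% = reference inhibitor; higher value means more JC-1 retained so stronger ABCB1 efflux block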
MEKK2mut PB1 HTS – signal of MEK5 binding to mutant human MEKK2 PB1 domain | bead flow cytometry, Alexa488-MEK5 binding to MEKK2 mutant | percent response, % at 10 µM | 290,000 tested, 0.35% active | AID 1530; in the data active = percent response above about 24%, passing the limit was not always enough
ABCG2 inh – inhibitors of human ABCG2 transporter, ABCB1 counter-screen. inhibition, % at 6.6 µM. IgMXP3 cells, JC-1 efflux, flow cytometry. Q9UNQ0. 190,000 tested, 0.1% active;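 active = inhibition above 80%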;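 note: 0% = DMSO and 100% = nicardipine control wells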
Target sequence (Q9UNQ0 whole entry, looked up): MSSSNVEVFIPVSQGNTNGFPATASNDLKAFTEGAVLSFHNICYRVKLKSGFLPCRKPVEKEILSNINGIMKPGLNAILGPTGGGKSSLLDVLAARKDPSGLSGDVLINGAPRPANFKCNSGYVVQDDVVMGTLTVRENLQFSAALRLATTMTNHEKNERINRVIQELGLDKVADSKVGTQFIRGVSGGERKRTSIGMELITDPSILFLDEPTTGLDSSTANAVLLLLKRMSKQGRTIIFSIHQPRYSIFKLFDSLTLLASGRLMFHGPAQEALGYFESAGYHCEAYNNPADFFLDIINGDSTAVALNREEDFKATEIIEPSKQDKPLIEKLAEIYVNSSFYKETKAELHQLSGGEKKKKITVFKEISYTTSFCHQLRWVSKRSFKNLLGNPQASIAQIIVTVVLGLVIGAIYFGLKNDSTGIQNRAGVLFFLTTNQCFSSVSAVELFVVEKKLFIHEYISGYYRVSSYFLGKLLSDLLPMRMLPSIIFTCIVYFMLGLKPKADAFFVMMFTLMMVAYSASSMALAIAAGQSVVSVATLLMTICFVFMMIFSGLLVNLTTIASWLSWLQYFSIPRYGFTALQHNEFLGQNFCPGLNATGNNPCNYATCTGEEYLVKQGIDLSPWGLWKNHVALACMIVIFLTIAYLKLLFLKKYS
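Measure – % inhibition of efflux relative to nicardipine and DMSO · Test system – ABCG2 IgMXP3 and barcoded ABCB1 CCRF-Adr cell mix · Control set – nicardipine as high control, DMSO as low control · Compound – one concentration, 6.6 µM final · Signal – flow cytometry of retained JC-1 fluorescence · Timing – 10 min exposure at 25 °C with rotation, no wash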
Cmpd fluor yeast – flagged as fluorescent in efflux inhibitor counter-screen; shares compounds with Efflux pump mplx; S. cerevisiae AD/pABC3, compound fluorescence, flow cytometry; fluorescence ratio to DMSO, % at 10 µM; 1,700 tested, 4% active;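 active = fluorescence ratio to DMSO above its plate's cutoff, the plate mean ratio plus 5 SD, cut at about 210% in these data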;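 note: unstained yeast with no Nile Red so the signal is compound autofluorescence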
CaMdr1 efflux inh – inhibitors of Candida albicans Mdr1 efflux pump; shares compounds with Efflux pump mplx; S. cerevisiae AD/CaMDR1, Nile Red efflux, flow cytometry; inhibition, % at 10 µM; 1,700 tested, 1% active; AID 588518; in the data active = inhibition above about 26%;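 note: 0% = DMSO vehicle and 100% = reference inhibitor; higher means more Nile Red retained so more efflux inhibition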
Cdr2 pump inh – Candida Cdr2 efflux pump inhibition; shares compounds with Efflux pump mplx; S. cerevisiae AD/CaCDR2, Nile Red retention, flow cytometry; Nile Red retention ratio vs DMSO, % at 10 µM; 1,700 tested, 4% active; in the data active = Nile Red retention ratio vs DMSO above about 190%;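 note: higher ratio means more blocking of Cdr2 efflux of the dye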
Cdr1 pump inh – blocks the Candida albicans Cdr1 efflux pump in yeast; shares compounds with Efflux pump mplx; S. cerevisiae AD/CaCDR1, Nile Red efflux, flow cytometry; inhibition, % at 10 µM; 1,700 tested, 1% active; AID 588522;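 active = inhibition above the screen-wide mean plus twice its standard deviation, cut at about 32% in these data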
* = called active by the depositor; nt = no result shown; + = active, no number; [ ] = dose if it differs, or a comment.

SMILES | MEKK2wt PB1 HTS | MEKK3 PB1 HTS | Efflux pump mplx | ABCB1 inh | MEKK2mut PB1 HTS | ABCG2 inh | Cmpd fluor yeast | CaMdr1 efflux inh | Cdr2 pump inh | Cdr1 pump inh
Cc1cccc(NC(=S)NCc2cccn2C)c1 | 101 | 98 | 0 | 0 | 3 | 15 | nt | nt | nt | nt
O=C(CN(Cc1ccco1)C(=O)c1ccc(Cl)cc1)Nc1c(Cl)cc(Cl)cc1Cl | 99 | 98 | 1 | 0 | 0 | -2 | nt | nt | nt | nt
C[n+]1ccccc1/C=C/c1ccc([N+](=O)[O-])cc1 | 103 | 100 | 1.4* | nt | 5 | nt | 133 | 1 | 120 | 0
CCc1ccccc1OCC(=O)OCC(=O)N1CC(=O)Nc2ccccc21 | 98 | 102 | 0 | 0 | -3 | 1 | nt | nt | nt | nt
CCOC(=O)c1sc(NC(=O)c2cc(-c3ccccc3)nc3ccccc23)c(C#N)c1C | 100 | 104 | 0 | 0 | 4 | 5 | nt | nt | nt | nt
COc1cccc(-c2sc3ccc(OC)cc3c2-c2ccc(OCCN3CCOCC3)cc2)c1 | nt | nt | 70* | nt | nt | nt | 91 | 13 | 102 | 67*
Cc1cccc(Nc2ncnc3c2cnn3C)c1 | 89 | 97 | 0 | 0 | -9 | 2 | nt | nt | nt | nt
COC(=O)c1ccc(CNC(=O)COC(=O)CC23CC4CC(CC(Br)(C4)C2)C3)cc1 | 107 | 103 | 0 | 0 | -1 | -1 | nt | nt | nt | nt
O=C(NCCCC1CCCC1)C1CCC(=O)N(Cc2ccc(Cl)cc2)C1 (centres undefined) | 97 | 94 | 6.4* | nt | -2 | nt | 98 | 0 | 97 | 0
O=C(OCC(=O)N1CCN(c2ccccc2)CC1)c1ccc[n+]([O-])c1 | 101 | 99 | 0 | 0 | 0 | 0 | nt | nt | nt | nt
CC(=C/C(=O)O)/C=C/c1ccco1 | 94 | 94 | 2.4* | 0 | -2 | 13 | 99 | 0 | 94 | 0
CC(C)C[C@H](NC(=O)c1nc[nH]c1C(=O)N(C)Cc1ccccc1)C(=O)OC(C)(C)C | 103 | 105 | 0.9* | 2 | 5 | 3 | 116 | 1 | 133 | 1
C=CCNC(=S)Nc1cccc(NC(=S)NCC=C)c1 | 99 | 101 | 0 | -1 | -1 | -7 | nt | nt | nt | nt
O=C(c1ccc(Cl)cc1)N1C2C=CC(C2)C1(C(F)(F)F)C(F)(F)F (centres undefined) | 95 | 94 | 15* | 0 | -2 | 1 | 128 | 1 | 106 | 0
O=c1cc(-c2cccs2)oc2ccc(Cl)cc12 | 92 | 97 | 0 | 2 | -5 | 58 | nt | nt | nt | nt
CCN(C[C@H]1N[C@@](Cc2ccccc2)(C(=O)OC)[C@H]2C(=O)N(Cc3ccccc3)C(=O)[C@@H]12)C(=O)Nc1ccc(C(F)(F)F)cc1 | nt | nt | 0 | nt | nt | nt | nt | nt | nt | nt
Cc1nc2ccccc2nc1N1CCCC1 | 92 | 90 | 0 | nt | -20 | nt | nt | nt | nt | nt
O=C(c1cc(S(=O)(=O)N2CCOCC2)ccc1Cl)N1CCC(Cc2ccccc2)CC1 | nt | nt | 0 | nt | nt | nt | nt | nt | nt | nt
Cc1occc1C(=O)N(C)CC1CCCN(CCc2ccccc2F)C1 (centres undefined) | 97 | 94 | 5.0* | nt | -8 | nt | 113 | 0 | 89 | 0
O=C(CCSc1ccccc1)Nc1ccccc1C(=O)N1CCCC1 | 95 | 97 | 9.6* | 1 | -1 | 1 | 100 | 0 | 102 | 0
COc1ccc(-c2nc(NC(=O)c3nc4nccc(C)n4n3)sc2C)cc1 | 98 | 100 | 1.0* | 0 | -1 | -1 | 95 | 0 | 116 | 0
Cc1ccccc1-n1nc(C(=O)c2cccs2)cc(-c2nc3ccccc3[nH]2)c1=N | 99 | 103 | 0.3* | 0 | 4 | 0 | 95 | 0 | 104 | 0
CN(C)CCNc1nc2sc3c(c2c(=O)n1-c1ccccc1)CCCCC3 | 106 | 95 | 0 | nt | -18 | nt | nt | nt | nt | nt
CC(=O)N/C(=C\c1ccccc1)C(=O)OCc1ccc(C)cc1 | 98 | 100 | 0 | nt | -2 | nt | nt | nt | nt | nt
CCN1CCCC1CNC(=O)C(=O)NCCc1ccc(OC)c(OC)c1 (centres undefined) | 92 | 100 | 0 | 0 | 0 | 1 | nt | nt | nt | nt
SMILES | MEKK2wt PB1 HTS | MEKK3 PB1 HTS | Efflux pump mplx | ABCB1 inh | MEKK2mut PB1 HTS | ABCG2 inh | Cmpd fluor yeast | CaMdr1 efflux inh | Cdr2 pump inh | Cdr1 pump inh
COc1ccc(/C=N/N=C2/NC(=O)C(CC(=O)O)S2)cc1OCc1ccc(Cl)cc1 (centres undefined) | 102 | 97 | 13* | -1 | 0 | -3 | 95 | 0 | 105 | 0
COCCn1c(=NC(=O)c2cccs2)sc2cc(NC(C)=O)ccc21 | 108 | 106 | 0 | 0 | 14 | -4 | nt | nt | nt | nt
O=C(CSc1nnc(-c2ccncc2)n1CC1CCCO1)Nc1ccccc1Cl (centres undefined) | 69 | 68 | 0.5* | 0 | -17 | -1 | 99 | 0 | 107 | 0
O=C(N/N=C/c1cccc(F)c1)c1ccc(Cl)cc1 | 101 | 104 | 0 | 1 | -2 | 9 | nt | nt | nt | nt
O=C(O)CCCN1C(=O)/C(=C\c2ccc(-c3nc4ccccc4s3)o2)SC1=S | 41*[inhibitor] | 68 | 1.1* | nt | -20 | nt | 106 | 0 | 180 | 0
CN(c1ccccc1)c1ccc(/C=C(\C#N)c2nnc3n2CCCCC3)cc1[N+](=O)[O-] | 91 | 97 | 16* | 1 | 1 | 14 | 81 | 0 | 97 | 0
COCCN(C(=S)Nc1ccc(Cl)cc1OC)C1CCN(C(C)=O)CC1 | 101 | 103 | 0 | nt | -1 | nt | nt | nt | nt | nt
COc1cc(C(=O)Nc2cc3c(cc2N2CCCCC2)n(C)c(=O)n3C)cc(OC)c1OC | 101 | 101 | 0 | nt | -2 | nt | nt | nt | nt | nt
O=C(CCCN1C(=O)/C(=C/c2ccccc2Cl)SC1=S)NNC(=O)c1ccc(Cl)cc1 | 105 | 117 | 0.6* | nt | 14 | nt | 98 | 0 | 100 | 0
O=C(COc1cccnc1[N+](=O)[O-])Nc1ccc(Cl)c(S(=O)(=O)N2CCOCC2)c1 | 95 | 93 | 0 | nt | -9 | nt | nt | nt | nt | nt
COc1ccc(C(=O)N2CCN(c3ccccc3)CC2)cc1S(=O)(=O)N1CCCC1 | 96 | 99 | 6.2* | nt | -3 | nt | 109 | 0 | 110 | 0
Cc1ccc(S(=O)(=O)N2CCC(C(=O)N[C@@H](C)C(=O)Nc3ccc(F)cc3)CC2)cc1 | 93 | 94 | 0.8* | nt | -9 | nt | 112 | 0 | 119 | 0
C=C(C)CSc1nnc(CCCCCNC(=O)OC(C)(C)C)o1 | 102 | 106 | 1.0* | nt | 5 | nt | 106 | 0 | 98 | 0
O=C(O)CCN1C(=O)/C(=C/c2ccc(-c3nc4ccccc4s3)o2)SC1=S | nt | nt | 1.9* | 0 | nt | -1 | 137 | 0 | + | 0
O=S(=O)(NCCc1ccc(Cl)cc1)c1cccc2cccnc12 | 107 | 101 | 0 | nt | 5 | nt | nt | nt | nt | nt
